Activity calls are given as the source filed them. The calls are words filed in the database; no cut-off is given here.
Tests used:
[1] = Antioxidant activity assessed as hydroxyl radical scavenging activity measured 10 mins after H2O2 addition by pyronin B dye based assay; format: functional
Method in brief: (§1)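 In vitro radical scavenging was reported as IC50 (mM) alongside a positive control. Data are mean ± s, n = 6, with experiments run in triplicate.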

[2] = Antioxidant activity assessed as DPPH radical scavenging activity incubated for 30 mins in dark; format: functional; method in brief: as §1
[3] = Antioxidant activity assessed as superoxide radical scavenging activity measured every 30 secs for 6 mins in presence of superoxide generator pyrogallol; format: functional; method in brief: as §1
[4] = Antioxidant activity assessed as ABTS radical scavenging activity after 6 mins by spectrophotometric analysis; format: functional; method in brief: as §1
Mus musculus [5] = experiment: Antiinflammatory activity in Kunming mouse CFA-induced arthritis model assessed as PGE2 level in serum at 25 mg/kg/day, po for 1 week administered on day 8 post CFA induction by ELISA (reference value: 207 +/- 2.1 ng/L); format: functional
Mus musculus [6] = experiment: Antiinflammatory activity in Kunming mouse CFA-induced arthritis model assessed as PGE2 level in serum at 100 mg/kg/day, po for 1 week administered on day 8 post CFA induction by ELISA (reference value: 207 +/- 2.1 ng/L); format: functional
Mus musculus [7] = experiment: Antioxidant activity in Kunming mouse CFA-induced arthritis model assessed as malondialdehyde level in serum at 25 mg/kg/day, po for 1 week administered on day 8 post CFA induction by ELISA (reference value: 15.5 +/- 1.1 nmol/ml); format: functional
Mus musculus [8] = experiment: Antiinflammatory activity in Kunming mouse CFA-induced arthritis model assessed as COX-2 level in serum at 25 mg/kg/day, po for 1 week administered on day 8 post CFA induction by ELISA (reference value: 85.3 +/- 0.1 ng/L); format: functional
Mus musculus [9] = experiment: Antioxidant activity in Kunming mouse CFA-induced arthritis model assessed as superoxide dismutase activity in serum at 25 mg/kg/day, po for 1 week administered on day 8 post CFA induction by ELISA (reference value: 66.7 +/- 0.9 U/ml); format: functional
Mus musculus [10] = experiment: Antiinflammatory activity in Kunming mouse CFA-induced arthritis model assessed as inhibition of paw swelling at 100 mg/kg/day, po for 1 week administered on day 8 post CFA induction measured after day 3 during compound dosing; format: functional, organism-based
Method in brief: (§2)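 Dosing began seven days after the model was established, at 100 mg·kg⁻¹·d⁻¹ (high) or 25 mg·kg⁻¹·d⁻¹ (low). Inhibition of paw swelling was expressed in %, with celecoxib as reference group.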

Mus musculus [11] = experiment: Antiinflammatory activity in Kunming mouse CFA-induced arthritis model assessed as COX-2 level in serum at 100 mg/kg/day, po for 1 week administered on day 8 post CFA induction by ELISA (reference value: 85.3 +/- 0.1 ng/L); format: functional
Mus musculus [12] = experiment: Antioxidant activity in Kunming mouse CFA-induced arthritis model assessed as total antioxidant capacity in serum at 100 mg/kg/day, po for 1 week administered on day 8 post CFA induction by ELISA (reference value: 2.9 +/- 0.5 U/ml); format: functional
Mus musculus [13] = experiment: Antiinflammatory activity in Kunming mouse CFA-induced arthritis model assessed as inhibition of paw swelling at 25 mg/kg/day, po for 1 week administered on day 8 post CFA induction measured every 2 days during compound dosing; format: functional, organism-based; method in brief: as §2
Mus musculus [14] = experiment: Antioxidant activity in Kunming mouse CFA-induced arthritis model assessed as malondialdehyde level in serum at 100 mg/kg/day, po for 1 week administered on day 8 post CFA induction by ELISA (reference value: 15.5 +/- 1.1 nmol/ml); format: functional
Mus musculus [15] = experiment: Antioxidant activity in Kunming mouse CFA-induced arthritis model assessed as total antioxidant capacity in serum at 25 mg/kg/day, po for 1 week administered on day 8 post CFA induction by ELISA (reference value: 2.9 +/- 0.5 U/ml); format: functional
Mus musculus [16] = experiment: Antioxidant activity in Kunming mouse CFA-induced arthritis model assessed as superoxide dismutase activity in serum at 100 mg/kg/day, po for 1 week administered on day 8 post CFA induction by ELISA (reference value: 66.7 +/- 0.9 U/ml); format: functional
Mus musculus [17] = experiment: Antiinflammatory activity in Kunming mouse CFA-induced arthritis model assessed as inhibition of paw swelling at 100 mg/kg/day, po for 1 week administered on day 8 post CFA induction measured every 2 days during compound dosing; format: functional; method in brief: as §2
[18] = Solubility of the compound in water; format: physicochemical; conditions: buffer
Mus musculus [19] = experiment: Antiinflammatory activity in Kunming mouse CFA-induced arthritis model assessed as PGE2 level in serum at 30 mg/kg/day, po for 1 week administered on day 8 post CFA induction by ELISA (reference value: 207 +/- 2.1 ng/L); format: functional
Mus musculus [20] = experiment: Antioxidant activity in Kunming mouse CFA-induced arthritis model assessed as total antioxidant capacity in serum at 30 mg/kg/day, po for 1 week administered on day 8 post CFA induction by ELISA (reference value: 2.9 +/- 0.5 U/ml); format: functional
Mus musculus [21] = experiment: Antiinflammatory activity in Kunming mouse CFA-induced arthritis model assessed as inhibition of paw swelling at 30 mg/kg/day, po for 1 week administered on day 8 post CFA induction measured every 2 days during compound dosing; format: functional, organism-based
Mus musculus [22] = experiment: Antioxidant activity in Kunming mouse CFA-induced arthritis model assessed as superoxide dismutase activity in serum at 30 mg/kg/day, po for 1 week administered on day 8 post CFA induction by ELISA (reference value: 66.7 +/- 0.9 U/ml); format: functional
Mus musculus [23] = experiment: Antiinflammatory activity in Kunming mouse CFA-induced arthritis model assessed as COX-2 level in serum at 30 mg/kg/day, po for 1 week administered on day 8 post CFA induction by ELISA (reference value: 85.3 +/- 0.1 ng/L); format: functional
Mus musculus [24] = experiment: Antioxidant activity in Kunming mouse CFA-induced arthritis model assessed as malondialdehyde level in serum at 30 mg/kg/day, po for 1 week administered on day 8 post CFA induction by ELISA (reference value: 15.5 +/- 1.1 nmol/ml); format: functional

SMILES | IC50 [1] [mM] | IC50 [2] [mM] | IC50 [3] [mM] | IC50 [4] [mM] | also measured
CCCCCCOc1cc(OC)c(Br)cc1C(C)=O | 53.1 | 42.4 | 34 | 35.7 | –
CCCCCCCCCCCCCCCCOc1cc(OC)ccc1C(C)=O | 61.5 | 39.4 | 39.4 | 36.3 | Activity (Mus musculus [5]): 182.2 ng/L; Activity (Mus musculus [6]): 159.4 ng/L; Activity (Mus musculus [7]): 9.7 nmol/mL; Activity (Mus musculus [8]): 65.2 ng/L; Activity (Mus musculus [9]): 72.1 U/ml; inhibition (Mus musculus [10]): Active; Activity (Mus musculus [11]): 64.4 ng/L; Activity (Mus musculus [12]): 16.9 U/ml; inhibition (Mus musculus [13]): Active; Activity (Mus musculus [14]): 8.8 nmol/mL; Activity (Mus musculus [15]): 11.1 U/ml; Activity (Mus musculus [16]): 80.7 U/ml; inhibition in vivo at 100 mg/kg/day (Mus musculus [17]): 65%
CCCCCCCCCCCCCCOc1cc(OC)c(Br)cc1C(C)=O | 13.2 | 16.1 | 6.8 | 8.7 | –
CCCCCCCCOc1cc(OC)ccc1C(C)=O | 69.4 | 40 | 21.2 | 38.3 | –
COc1ccc(C(C)=O)c(O)c1 [PAEONOL] | 0.2 | 42.8 | 5.8 | 16 | Activity (Mus musculus [5]): 155.5 ng/L; Activity (Mus musculus [6]): 137.1 ng/L; Activity (Mus musculus [7]): 8.9 nmol/mL; Activity (Mus musculus [8]): 66.2 ng/L; Activity (Mus musculus [9]): 62.5 U/ml; Activity (Mus musculus [11]): 61.1 ng/L; solubility [18]: Soluble; Activity (Mus musculus [12]): 4.1 U/ml; inhibition (Mus musculus [13]): Active; Activity (Mus musculus [14]): 7.9 nmol/mL; Activity (Mus musculus [15]): 4.6 U/ml; Activity (Mus musculus [16]): 68.1 U/ml; inhibition (Mus musculus [17]): Active
CCCCCCOc1cc(OC)ccc1C(C)=O | 84.4 | 42.6 | 18 | 42.1 | –
CCCCCCCCCCCCOc1cc(OC)ccc1C(C)=O | 65.6 | 37.4 | 28.5 | 40.7 | –
Cc1ccc(-c2cc(C(F)(F)F)nn2-c2ccc(S(N)(=O)=O)cc2)cc1 [CELECOXIB] | – | – | – | – | Activity (Mus musculus [19]): 135.3 ng/L; Activity (Mus musculus [20]): 6.3 U/ml; inhibition (Mus musculus [21]): Active; Activity (Mus musculus [22]): 78 U/ml; Activity (Mus musculus [23]): 61.6 ng/L; Activity (Mus musculus [24]): 7.3 nmol/mL
CCCCCCCCCCCCOc1cc(OC)c(Br)cc1C(C)=O | 23.1 | 29.5 | 10.6 | 32.7 | –
CCOc1cc(OC)ccc1C(C)=O | 35.3 | 39.6 | 6.6 | 37.7 | solubility [18]: Soluble
CCOc1cc(OC)c(Br)cc1C(C)=O | 57.7 | 46.8 | 37.9 | 36 | solubility [18]: Soluble
CCCCCCCCCCCCCCOc1cc(OC)ccc1C(C)=O | 57 | 43.6 | 35.9 | 38 | –
CCCCCCCCCCOc1cc(OC)ccc1C(C)=O | 57.4 | 40.1 | 26.6 | 41.7 | –
CCCCOc1cc(OC)ccc1C(C)=O | 57.2 | 43.3 | 15.6 | 36.3 | –
CCCCOc1cc(OC)c(Br)cc1C(C)=O | 56.9 | 42.3 | 38.2 | 34.1 | –
Cc1c(C)c2c(c(C)c1O)CCC(C)(C(=O)O)O2 (centres undefined) [TROLOX] | 0.2 | 0.2 | 0.6 | 0.3 | –
CCCCCCCCOc1cc(OC)c(Br)cc1C(C)=O | 38.1 | 39 | 30.9 | 32 | –
COc1cc(O)c(C(C)=O)cc1Br | 3 | 41.8 | 15.6 | 31.4 | Activity (Mus musculus [5]): 179.5 ng/L; Activity (Mus musculus [6]): 142.3 ng/L; Activity (Mus musculus [7]): 9.9 nmol/mL; Activity (Mus musculus [8]): 65.4 ng/L; Activity (Mus musculus [9]): 76.3 U/ml; Activity (Mus musculus [11]): 57.6 ng/L; Activity (Mus musculus [12]): 6 U/ml; inhibition (Mus musculus [13]): Active; Activity (Mus musculus [14]): 6.4 nmol/mL; Activity (Mus musculus [15]): 3.8 U/ml; Activity (Mus musculus [16]): 78.1 U/ml; inhibition (Mus musculus [17]): Active
CCCCCCCCCCOc1cc(OC)c(Br)cc1C(C)=O | 29.7 | 35.1 | 15 | 34.7 | –
CCCCCCCCCCCCCCCCOc1cc(OC)c(Br)cc1C(C)=O | 0.1 | 6.5 | 1.8 | 4.6 | Activity (Mus musculus [5]): 189.3 ng/L; Activity (Mus musculus [6]): 150.1 ng/L; Activity (Mus musculus [7]): 7.5 nmol/mL; Activity (Mus musculus [8]): 63.9 ng/L; Activity (Mus musculus [9]): 73.9 U/ml; Activity (Mus musculus [11]): 64.7 ng/L; Activity (Mus musculus [12]): 11.6 U/ml; inhibition (Mus musculus [13]): Active; Activity (Mus musculus [14]): 5.8 nmol/mL; Activity (Mus musculus [15]): 6.5 U/ml; Activity (Mus musculus [16]): 76.2 U/ml; inhibition in vivo at 100 mg/kg/day (Mus musculus [17]): 45%

— ChEMBL document CHEMBL3862014, “Synthesis and anti-inflammatory activity of paeonol analogues in the murine model of complete Freund's adjuvant induced arthritis” (Bioorg Med Chem Lett, 2016)
